Assays:
[1] = target: T1, 5-hydroxytryptamine receptor 1A (Rattus norvegicus, UniProt P19327); test: Tested for binding affinity against 5-hydroxytryptamine 1A receptor from rat frontal cortical regions using [3H]8-OH-DPAT as radioligand
T1 sequence (P19327 whole entry): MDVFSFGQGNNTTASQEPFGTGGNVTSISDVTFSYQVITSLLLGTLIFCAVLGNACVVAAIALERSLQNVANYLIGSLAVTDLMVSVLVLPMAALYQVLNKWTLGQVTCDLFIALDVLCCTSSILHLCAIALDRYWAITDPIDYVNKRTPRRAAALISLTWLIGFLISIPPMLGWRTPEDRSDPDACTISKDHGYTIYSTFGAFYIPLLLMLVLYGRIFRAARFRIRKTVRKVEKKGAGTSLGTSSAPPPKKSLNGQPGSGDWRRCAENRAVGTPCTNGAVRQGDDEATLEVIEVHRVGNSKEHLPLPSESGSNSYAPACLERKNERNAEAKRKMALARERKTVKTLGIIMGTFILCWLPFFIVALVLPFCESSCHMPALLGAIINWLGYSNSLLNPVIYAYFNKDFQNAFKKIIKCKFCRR

[2] = target: T2, 5-hydroxytryptamine receptor 2C (Rattus norvegicus, UniProt P08909); test: Tested for binding affinity against 5-hydroxytryptamine 1C receptor from rat frontal cortical regions using [3H]mesulergine as radioligand
T2 sequence (P08909 whole entry): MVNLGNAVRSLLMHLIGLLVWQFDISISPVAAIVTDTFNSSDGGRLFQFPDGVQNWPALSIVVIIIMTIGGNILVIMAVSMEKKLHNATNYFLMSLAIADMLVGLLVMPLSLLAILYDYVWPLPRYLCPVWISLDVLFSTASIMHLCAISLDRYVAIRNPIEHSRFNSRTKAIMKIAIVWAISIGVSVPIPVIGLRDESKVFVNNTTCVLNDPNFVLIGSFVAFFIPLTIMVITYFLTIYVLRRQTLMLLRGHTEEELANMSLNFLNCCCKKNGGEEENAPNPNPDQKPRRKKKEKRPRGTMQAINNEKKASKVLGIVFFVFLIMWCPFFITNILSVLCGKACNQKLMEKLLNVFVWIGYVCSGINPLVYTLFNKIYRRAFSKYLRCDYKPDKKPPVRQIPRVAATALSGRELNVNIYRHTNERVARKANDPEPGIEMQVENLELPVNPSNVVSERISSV
Outline: (§1)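 Rat frontal cortex homogenate (male Sprague-Dawley) was washed and preincubated 15 min at 37 °C in 50 mM Tris HCl, 0.5 mM EDTA, 10 mM MgCl2, pH 7.4, with 0.1% ascorbate and 10^-6 M pargyline. Nonspecific binding was set with 1.0 µM mianserin. Tubes ran 15 min at 37 °C in triplicate before filtration.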

[3] = target: Serotonin 2 (5-HT2) receptor (Rattus norvegicus, UniProt P30994+P08909+P14842); test: Tested for binding affinity against 5-hydroxytryptamine 2 receptor from rat frontal cortical regions using [3H]ketanserin as radioligand; format: protein assay
Outline: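 Frontal cortex from male Sprague-Dawley rats was homogenized in Tris HCl/EDTA/MgCl2 buffer, pH 7.4, containing ascorbate and pargyline. Each triplicate tube held 5 mg wet tissue and 0.4 nM [3H]ketanserin, with nonspecific binding defined by 1.0 µM cinanserin. Incubation was 15 min at 37 °C, then glass-fiber filtration and an ice-cold wash. IC50 was converted to Ki using radioligand KD from saturation experiments.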

[4] = target: Serotonin 2 (5-HT2) receptor (Rattus norvegicus) (UniProt P30994+P08909+P14842); test: Selectivity ratio, Ki against 5-HT1C versus 5-HT2; format: protein assay
Serotonin 2 (5-HT2) receptor (Rattus norvegicus), sequence (P14842 whole entry, looked up, one chain of several): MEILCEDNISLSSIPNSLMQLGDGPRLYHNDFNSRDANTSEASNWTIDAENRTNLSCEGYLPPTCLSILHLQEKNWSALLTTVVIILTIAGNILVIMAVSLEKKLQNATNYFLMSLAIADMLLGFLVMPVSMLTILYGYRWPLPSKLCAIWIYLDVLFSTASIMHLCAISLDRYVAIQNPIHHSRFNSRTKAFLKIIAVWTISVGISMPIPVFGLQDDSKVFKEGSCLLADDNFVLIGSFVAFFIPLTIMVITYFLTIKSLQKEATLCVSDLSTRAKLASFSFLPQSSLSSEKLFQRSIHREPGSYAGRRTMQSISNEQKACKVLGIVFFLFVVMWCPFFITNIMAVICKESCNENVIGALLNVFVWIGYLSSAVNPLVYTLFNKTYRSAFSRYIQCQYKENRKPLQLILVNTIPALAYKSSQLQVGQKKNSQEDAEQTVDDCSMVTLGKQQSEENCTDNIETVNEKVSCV
Serotonin 2 (5-HT2) receptor (Rattus norvegicus), sequence (P30994 whole entry, looked up, one chain of several): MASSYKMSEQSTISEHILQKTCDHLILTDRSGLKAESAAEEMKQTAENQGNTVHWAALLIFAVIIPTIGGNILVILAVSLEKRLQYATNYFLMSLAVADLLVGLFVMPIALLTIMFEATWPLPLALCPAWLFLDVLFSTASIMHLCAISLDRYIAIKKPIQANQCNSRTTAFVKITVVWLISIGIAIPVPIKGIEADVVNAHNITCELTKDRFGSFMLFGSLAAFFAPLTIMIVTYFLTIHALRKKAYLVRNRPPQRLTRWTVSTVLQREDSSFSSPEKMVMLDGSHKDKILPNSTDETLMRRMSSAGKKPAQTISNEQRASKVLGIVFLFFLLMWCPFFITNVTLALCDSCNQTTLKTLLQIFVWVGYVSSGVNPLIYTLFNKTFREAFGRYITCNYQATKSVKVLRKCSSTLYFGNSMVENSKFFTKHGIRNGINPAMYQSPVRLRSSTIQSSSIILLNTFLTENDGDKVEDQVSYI
Outline: as §1, with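 “pargyline. […]” for “pargyline.”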

[5] = target: D(2) dopamine receptor (Homo sapiens, UniProt P14416); test: Tested for binding affinity against dopamine receptor D2
D(2) dopamine receptor, sequence (P14416 whole entry): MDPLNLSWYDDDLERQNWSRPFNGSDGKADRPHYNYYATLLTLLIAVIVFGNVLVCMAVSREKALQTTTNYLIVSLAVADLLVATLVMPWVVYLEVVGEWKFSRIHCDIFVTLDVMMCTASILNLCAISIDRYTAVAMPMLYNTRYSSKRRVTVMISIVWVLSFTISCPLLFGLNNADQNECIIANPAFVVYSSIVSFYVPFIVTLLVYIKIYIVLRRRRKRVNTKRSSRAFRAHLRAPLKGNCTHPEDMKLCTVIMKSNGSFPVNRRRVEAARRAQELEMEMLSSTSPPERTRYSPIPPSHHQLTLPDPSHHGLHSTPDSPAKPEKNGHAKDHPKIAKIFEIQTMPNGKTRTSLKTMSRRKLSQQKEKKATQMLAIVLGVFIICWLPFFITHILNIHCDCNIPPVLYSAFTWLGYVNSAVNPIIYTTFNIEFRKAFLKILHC

[6] = target: D(1A) dopamine receptor (Mus musculus, UniProt Q61616); test: Tested for binding affinity against dopamine receptor D1
D(1A) dopamine receptor, sequence (Q61616 whole entry): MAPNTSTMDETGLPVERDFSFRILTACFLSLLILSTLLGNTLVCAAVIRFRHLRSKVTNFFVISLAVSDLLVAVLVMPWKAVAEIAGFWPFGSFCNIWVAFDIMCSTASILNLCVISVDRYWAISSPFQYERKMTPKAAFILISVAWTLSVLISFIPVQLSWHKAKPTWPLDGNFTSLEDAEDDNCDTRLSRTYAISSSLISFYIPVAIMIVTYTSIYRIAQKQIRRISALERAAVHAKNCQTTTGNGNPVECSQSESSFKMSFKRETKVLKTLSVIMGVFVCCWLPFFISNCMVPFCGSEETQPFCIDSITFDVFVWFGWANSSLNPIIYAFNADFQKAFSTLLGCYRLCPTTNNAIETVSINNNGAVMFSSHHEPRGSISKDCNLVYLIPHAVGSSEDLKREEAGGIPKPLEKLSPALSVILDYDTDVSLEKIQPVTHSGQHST

SMILES | Ki [1] [nM] | Ki [2] [nM] | Ki [3] [nM] | Ratio [4] | Ki [5] [nM] | Ki [6] [nM]
O=C(CCCN1CCC(C(=O)c2ccc(F)cc2)CC1)c1ccc(F)cc1 [LENPERONE] | 305 |  |  |  |  | 
NCCCC(=O)c1ccc(F)cc1 | > 100000 | > 100000 | > 100000 |  |  | 
O=C1NCN(c2ccccc2)C12CCN(CCCc1ccccc1)CC2 | 105 | > 10000 | 230 | > 30 |  | 
O=C1NCN(c2ccccc2)C12CCN(CCCCOc1ccccc1)CC2 | 30 | > 10000 | 325 | > 30 |  | 
O=C(CCCN1CCCCC1)c1ccc(F)cc1 [PRIMAPERONE] | > 10000 | > 10000 | 140 | > 70 |  | 
O=C(CCCN1CCC(Cc2ccccc2)CC1)c1ccc(F)cc1 | 180 | 1650 | 50 | 35 |  | 
O=C1NCN(c2ccccc2)C12CCN(CCCOc1ccc(F)cc1)CC2 [SPIRAMIDE] | 50 | 4300 | 2 | 2100 | 3 | 2530
O=C(CCCN1CCC2(CC1)C(=O)NCN2c1ccccc1)c1ccc(F)cc1 [SPIPERONE] | 49 |  |  |  |  | 
O=C1NCN(c2ccccc2)C12CCN(CCCOc1ccc([N+](=O)[O-])cc1)CC2 | 1160 | > 10000 | 600 | > 10 |  | 
O=C(CCCN1CCC(NC(=O)c2ccccc2)CC1)c1ccc(F)cc1 |  | > 10000 | 70 | > 140 |  | 
CN(c1ccccc1)C1CCN(CCCOc2ccc(F)cc2)CC1 | 110 | 2870 | 32 | 90 |  | 
CN(C)CCCOc1ccc(F)cc1 |  | > 10000 | 295 | > 30 |  | 
COc1ccc(OCCCN2CCC3(CC2)C(=O)NCN3c2ccccc2)cc1 | 445 | > 10000 | 1000 | > 10 |  | 
O=C1NCN(c2ccccc2)C12CCNCC2 | > 10000 | > 10000 | > 10000 |  |  | 
Fc1ccc(OCCCN2CCC(Nc3ccccc3)CC2)cc1 | 120 | 3600 | 88 | 40 |  | 
O=C1NCN(c2ccccc2)C12CCN(CCCCc1ccccc1)CC2 | 85 | > 10000 | 30 | > 300 |  | 
c1ccc(CCCCN2CCN(c3ccccc3)CC2)cc1 | 1 |  |  |  |  | 
NCCCOc1ccc(F)cc1 |  | > 10000 | 1400 | > 5 |  | 
CN(C)CCCC(=O)c1ccc(F)cc1 |  | 3300 | 80 | 40 |  | 
O=C1NCN(c2ccccc2)C12CCN(CCc1ccccc1)CC2 | 1020 | 6000 | 570 | 10 |  | 
O=C(Nc1ccccc1)C1CCN(CCCOc2ccc(F)cc2)CC1 |  | > 10000 | 95 | > 100 |  | 
O=C1NCN(c2ccccc2)C12CCN(CCCOc1ccccc1)CC2 | 75 | > 10000 | 5 | > 2000 |  | 
O=C1NCN(c2ccccc2)C12CCN(CCCCc1ccc(F)cc1)CC2 | 110 | 3200 | 5 | 650 |  | 
O=C(NC1CCN(CCCOc2ccc(F)cc2)CC1)c1ccccc1 |  | > 10000 | 70 | > 140 |  | 
O=C(c1ccc(F)cc1)C1CCN(CCCOc2ccc(F)cc2)CC1 | 285 | 335 | 8 | 40 |  | 
